The text below walks through data of ChEMBL document CHEMBL1128210, “Structure-activity relationship of omeprazole and analogues as Helicobacter pylori urease inhibitors” (J Med Chem, 1995).

Test system in the first data set: not listed separately
Description: Half life at pH 6 is a measure of the rate by which the compound is converted to the active species. The conditions noted are these: buffer.
Broadly, the half-life is how long it takes for the measured level to halve. A high value points to slow decline. Regarding `COc1ccc2[nH]c([S+]([O-])Cc3ncc(C)c(OC)c3C)nc2c1` (stereo not drawn) [OMEPRAZOLE], the half-life is 0.917 h.

Another data set relates to Helicobacter pylori. Description: Urease activity was determined in wild type-H pylori, CCUG 15818, at a concentration of 1 nM.
Settings: not given
Summed up: (§1)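 Washed whole cells grown 3 days at 37 °C under microaerophilic conditions, resuspended in PBS at assay pH to A560 = 0.3. Compound (in MeOH or DMSO, ≤1% solvent) preincubated 30 min at 37 °C with shaking. 200 mM urea added 1:1; stopped after 10 min with phenol–nitroprusside/hypochlorite reagents, 15 min colour, A650 vs (NH4)2SO4 standard; percent of control.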
In turn, `NP(N)(=O)NC(=O)c1ccc(F)cc1` displayed a Control of 80%.

Test system in another data set: not listed separately
The data set can be described thus: pKa value of the compound (pyridine ring substitutions dependent) at pH 6. The data set is classed as physicochemical. To be noted: read-out: pKapy.
With `COc1ccc2[nH]c([S+]([O-])Cc3ncc(C)c(OC)c3C)nc2c1` (stereo not drawn) [OMEPRAZOLE], the pKa came out at 4.

A further data set concerns Helicobacter pylori. Description: Urease activity was determined in wild type-H pylori, CCUG 15818, at a concentration of 1 uM.
Settings: not given
The method, boiled down: (§2)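 CCUG 15818 grown 3 days at 37 °C microaerophilic on Columbia blood agar, washed three times in PBS at assay pH, set to A560 0.3. Cells preincubated with compound (MeOH or DMSO, ≤1% solvent) for 30 min at 37 °C, then mixed 1:1 with 200 mM urea for 10 min. Ammonia read by nitroprusside-catalysed phenol–hypochlorite at A650 against (NH4)2SO4. Compound colour blank subtracted; expressed as % of control.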
For `COc1ccnc(C[S+]([O-])c2nc3c(F)cc(F)cc3[nH]2)c1` (stereo not drawn), the Urease activity (% of control) stood at 106%.
Regarding `Cc1c(OCC(F)(F)F)ccnc1C[S+]([O-])c1nc2ccccc2[nH]1` (stereo not drawn) [LANSOPRAZOLE], the Urease activity (% of control) was 105%.
Same read-out and setting: then `Cc1cc(C)c(C[S+]([O-])c2nc3cc(Cl)ccc3[nH]2)nc1C` (stereo not drawn), with 97%; and `COc1ccc2[nH]c([S+]([O-])Cc3nccc(OC(C)C)c3C)nc2c1` (stereo not drawn), with 86%.
Consider `COc1ccc2[nH]c([S+]([O-])Cc3ncc(C)c(OC)c3C)nc2c1` (stereo not drawn) [OMEPRAZOLE], for which the Urease activity (% of control) worked out at 109%.
As to `CCOc1ccnc(C[S+]([O-])c2nc3ccccc3[nH]2)c1C` (stereo not drawn), the Urease activity (% of control) was 76%.

Test system in a further data set: not listed separately
Description: Half life at pH 7 is a measure of the rate by which the compound is converted to the active species. The data set is classed as ADME. To be noted: buffer.
For `COc1ccnc(C[S+]([O-])c2nc3c(F)cc(F)cc3[nH]2)c1` (stereo not drawn), the half-life worked out at 32 h.
Take `Cc1c(OCC(F)(F)F)ccnc1C[S+]([O-])c1nc2ccccc2[nH]1` (stereo not drawn) [LANSOPRAZOLE]: the half-life was determined as 13 h.
Take `COc1ccc2[nH]c([S+]([O-])Cc3nccc(OC(C)C)c3C)nc2c1` (stereo not drawn): the half-life stood at 1.5 h.
Same read-out and setting: then `COc1ccc2[nH]c([S+]([O-])Cc3ncc(C)c(OC)c3C)nc2c1` (stereo not drawn) [OMEPRAZOLE], with 23 h; and `CCOc1ccnc(C[S+]([O-])c2nc3ccccc3[nH]2)c1C` (stereo not drawn), with 0.9 h.

Test system in the next data set: not listed separately
Description: Relative retention time at pH 6. Format: ADME. The conditions noted are these: buffer.
In the case of `COc1ccc2[nH]c([S+]([O-])Cc3ncc(C)c(OC)c3C)nc2c1` (stereo not drawn) [OMEPRAZOLE], the “Log k'o” value is reported as 0.83.

For the next data set, the system named is Helicobacter pylori. The data set can be described thus: Urease activity was determined in wild type-H pylori, CCUG 15818, at a concentration of 100 nM.
Settings: not given
Summed up: as §1
The molecule `NP(N)(=O)NC(=O)c1ccc(F)cc1` gave a Control of 0%.

Test system in another data set: not listed separately
Description: Relative retention time of the compound. Format: ADME.
Settings: not given
On to `COc1ccnc(C[S+]([O-])c2nc3c(F)cc(F)cc3[nH]2)c1` (stereo not drawn), for which the “Log k'o” value worked out at 0.09.
In the case of `Cc1c(OCC(F)(F)F)ccnc1C[S+]([O-])c1nc2ccccc2[nH]1` (stereo not drawn) [LANSOPRAZOLE], the “Log k'o” value was found to be 1.1.
The same measure, in the same setting: then `COc1ccc2[nH]c([S+]([O-])Cc3nccc(OC(C)C)c3C)nc2c1` (stereo not drawn), with 1.22.
In the case of `COc1ccc2[nH]c([S+]([O-])Cc3ncc(C)c(OC)c3C)nc2c1` (stereo not drawn) [OMEPRAZOLE], the “Log k'o” value is reported as 0.83.
Still for that read-out and setting: then `CCOc1ccnc(C[S+]([O-])c2nc3ccccc3[nH]2)c1C` (stereo not drawn), with 0.92.

In a further data set the test system is Helicobacter pylori. Description: Urease activity was determined in wild type-H pylori, CCUG 15818, at a concentration of 100 uM at pH 6.
Settings: not given
For `COc1ccc2[nH]c([S+]([O-])Cc3ncc(C)c(OC)c3C)nc2c1` (stereo not drawn) [OMEPRAZOLE], the Control stood at 28%.

Test system in the next data set: not listed separately
The data set can be described thus: pKa value of the compound (benzimidazole ring substitutions dependent). Format: physicochemical. To be noted: read-out: pKabz.
Take `COc1ccnc(C[S+]([O-])c2nc3c(F)cc(F)cc3[nH]2)c1` (stereo not drawn): the pKa stood at 7.6.
Turning to `Cc1c(OCC(F)(F)F)ccnc1C[S+]([O-])c1nc2ccccc2[nH]1` (stereo not drawn) [LANSOPRAZOLE], the pKa was 8.7.
Same read-out and setting: then `COc1ccc2[nH]c([S+]([O-])Cc3nccc(OC(C)C)c3C)nc2c1` (stereo not drawn), with 8.9; and `COc1ccc2[nH]c([S+]([O-])Cc3ncc(C)c(OC)c3C)nc2c1` (stereo not drawn) [OMEPRAZOLE], with 8.7.
In the case of `CCOc1ccnc(C[S+]([O-])c2nc3ccccc3[nH]2)c1C` (stereo not drawn), the pKa came to 8.8.

A further data set relates to Helicobacter pylori. The data set can be described thus: Urease activity was determined in wild type-H pylori, CCUG 15818, at a concentration of 10 nM.
Settings: not given
The method, boiled down: as §1
Molecule `NP(N)(=O)NC(=O)c1ccc(F)cc1` gave a Control of 10%.

The next data set deals with Helicobacter pylori. Description: Urease activity was determined in wild type-H pylori, CCUG 15818, at a concentration of 1 uM at pH 6.
Settings: not given
Turning to `COc1ccc2[nH]c([S+]([O-])Cc3ncc(C)c(OC)c3C)nc2c1` (stereo not drawn) [OMEPRAZOLE], the Control came out at 115%.

Test system in a further data set: not listed separately
The data set can be described thus: pKa value of the compound (pyridine ring substitutions dependent). The data set is classed as physicochemical. To be noted: read-out: pKapy.
With `COc1ccnc(C[S+]([O-])c2nc3c(F)cc(F)cc3[nH]2)c1` (stereo not drawn), the pKa came out at 4.1.
Consider `Cc1c(OCC(F)(F)F)ccnc1C[S+]([O-])c1nc2ccccc2[nH]1` (stereo not drawn) [LANSOPRAZOLE], for which the pKa came to 3.9.
With `COc1ccc2[nH]c([S+]([O-])Cc3nccc(OC(C)C)c3C)nc2c1` (stereo not drawn), the pKa is 5.1.
With `COc1ccc2[nH]c([S+]([O-])Cc3ncc(C)c(OC)c3C)nc2c1` (stereo not drawn) [OMEPRAZOLE], the pKa stood at 4.
On to `CCOc1ccnc(C[S+]([O-])c2nc3ccccc3[nH]2)c1C` (stereo not drawn), for which the pKa turned out to be 4.9.

For a further data set, the system named is Helicobacter pylori. Description: Urease activity was determined in wild type-H pylori, CCUG 15818, at a concentration of 10 uM at pH 6.
Settings: not given
Turning to `COc1ccc2[nH]c([S+]([O-])Cc3ncc(C)c(OC)c3C)nc2c1` (stereo not drawn) [OMEPRAZOLE], the Control is 88%.

The next data set has as its system Helicobacter pylori. The data set can be described thus: Urease activity in wild type H pylori, CCUG 15818, at 100 uM.
Settings: not given
The method, boiled down:
as §2
`COc1ccnc(C[S+]([O-])c2nc3c(F)cc(F)cc3[nH]2)c1` (stereo not drawn): the Urease activity (% of control) was found to be 80%.
On to `Cc1c(OCC(F)(F)F)ccnc1C[S+]([O-])c1nc2ccccc2[nH]1` (stereo not drawn) [LANSOPRAZOLE], for which the Urease activity (% of control) was determined as 29%.
Same read-out and setting: then `Cc1cc(C)c(C[S+]([O-])c2nc3cc(Cl)ccc3[nH]2)nc1C` (stereo not drawn), with 164%.
Consider `COc1ccc2[nH]c([S+]([O-])Cc3nccc(OC(C)C)c3C)nc2c1` (stereo not drawn), for which the Urease activity (% of control) stood at 0%.
In the case of `COc1ccc2[nH]c([S+]([O-])Cc3ncc(C)c(OC)c3C)nc2c1` (stereo not drawn) [OMEPRAZOLE], the Urease activity (% of control) is 64%.
Consider `CCOc1ccnc(C[S+]([O-])c2nc3ccccc3[nH]2)c1C` (stereo not drawn), for which the Urease activity (% of control) was 8%.

A further data set concerns Helicobacter pylori. The data set can be described thus: Urease activity in H pylori, CCUG 15818, at 10 uM.
Settings: not given
The method, boiled down:
as §2
In the case of `COc1ccnc(C[S+]([O-])c2nc3c(F)cc(F)cc3[nH]2)c1` (stereo not drawn), the Urease activity (% of control) amounted to 89%.
In the case of `Cc1c(OCC(F)(F)F)ccnc1C[S+]([O-])c1nc2ccccc2[nH]1` (stereo not drawn) [LANSOPRAZOLE], the Urease activity (% of control) amounted to 103%.
On to `Cc1cc(C)c(C[S+]([O-])c2nc3cc(Cl)ccc3[nH]2)nc1C` (stereo not drawn), for which the Urease activity (% of control) is 105%.
`COc1ccc2[nH]c([S+]([O-])Cc3nccc(OC(C)C)c3C)nc2c1` (stereo not drawn): the Urease activity (% of control) is 35%.
In the case of `COc1ccc2[nH]c([S+]([O-])Cc3ncc(C)c(OC)c3C)nc2c1` (stereo not drawn) [OMEPRAZOLE], the Urease activity (% of control) worked out at 96%.
With `CCOc1ccnc(C[S+]([O-])c2nc3ccccc3[nH]2)c1C` (stereo not drawn), the Urease activity (% of control) was 38%.

Test system in a further data set: not listed separately
Description: pKa value of the compound (benzimidazole ring substitutions dependent) at pH 6. Format: physicochemical. The conditions noted are these: read-out: pKabz.
For the molecule `COc1ccc2[nH]c([S+]([O-])Cc3ncc(C)c(OC)c3C)nc2c1` (stereo not drawn) [OMEPRAZOLE], the pKa came out at 8.7.
